Legend:
[1] = system: Homo sapiens; assay: Toxicity in patient with severe malaria assessed as decrease of systolic blood pressure at 12 g, iv for 30 mins via infusion pump; type: organism-based, Artery; settings: in vivo, 0.5 h
In short: (§1)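 In adults with malaria on IV quinine, 10 per dose, systolic and diastolic blood pressure were recorded at baseline and immediately at the end of a 30-min IV L-arginine infusion (in saline, 10% or less). They were followed afterward to check return to baseline. Mean change was given with 95% CI and P value.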

[2] = system: Homo sapiens; assay: Toxicity in patient with severe malaria assessed as decrease of systolic blood pressure at 3 to 6 g, iv for 30 mins via infusion pump; type: organism-based, Artery; settings: in vivo, 0.5 h; in short: as §1
[3] = system: Homo sapiens; assay: Toxicity in patient with severe malaria assessed as effect on pulse rate at 3 to 12 g, iv for 30 mins via infusion pump measured during drug infusion; type: organism-based; settings: in vivo, 0.5 h
[4] = system: Homo sapiens; assay: Toxicity in patient with severe malaria assessed as effect on respiratory rate at 3 to 12 g, iv for 30 mins via infusion pump measured during drug infusion; type: organism-based; settings: in vivo, 0.5 h
[5] = system: Homo sapiens; assay: Toxicity in patient with severe malaria assessed as effect on pulse rate at 3 to 12 g, iv for 30 mins via infusion pump measured after drug infusion; type: organism-based; settings: in vivo, 0.5 h
[6] = system: Homo sapiens; assay: Toxicity in patient with severe malaria assessed as pain at drug infusion site at 3 to 12 g, iv for 30 mins via infusion pump; type: organism-based; settings: in vivo, 0.5 h
[7] = system: Homo sapiens; assay: Toxicity in patient with severe malaria assessed as effect on respiratory rate at 3 to 12 g, iv for 30 mins via infusion pump measured after drug infusion; type: organism-based; settings: in vivo, 0.5 h
[8] = Plasma concentration in patient with severe malaria at 12 g, iv for 30 mins via infusion pump; type: ADME, organism-based; settings: human
In short: (§2)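 Adults with moderately severe malaria, all on IV quinine, were placed in groups of 10 per dose. L-arginine was diluted in normal saline to 10% or less and given IV through an antecubital cannula over 30 min. Plasma was taken at 8–11 time points up to 24 h, separated within 30 min and stored at −70°C. Samples were ethanol-deproteinized with norleucine as internal standard, AccQFluor-derivatized and measured by HPLC. Peak was taken after the end of infusion.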

[9] = Primary phase half life in patient with severe malaria administered as iv for 30 mins via infusion pump; type: ADME, organism-based; settings: human, in vivo, read-out: alphat1/2
In short: (§3)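 Half-lives came from a population model fitted in NONMEM (FOCE with interaction) to plasma HPLC levels from infused patients and from patients not given L-arginine. The model was two-compartment linear with first-order elimination and combined proportional and additive residual error. Baseline and natural recovery were fitted by a second-order polynomial. CV% was estimated by simulation assuming a log-normal distribution.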

[10] = Terminal half life in patient with severe malaria administered as iv for 30 mins via infusion pump; type: ADME, organism-based; settings: human, in vivo, read-out: beta t1/2 (converted); in short: as §3
[11] = system: Homo sapiens; assay: Toxicity in patient with severe malaria assessed as decrease of diastolic blood pressure at 3 to 6 g, iv for 30 mins via infusion pump; type: organism-based, Artery; settings: in vivo, 0.5 h; in short: as §1
[12] = Plasma concentration in patient with severe malaria at 6 g, iv for 30 mins via infusion pump; type: ADME, organism-based; settings: human; in short: as §2
[13] = system: Homo sapiens; assay: Toxicity in patient with severe malaria assessed as inflammation at 3 to 12 g, iv for 30 mins via infusion pump; type: organism-based; settings: in vivo, 0.5 h
[14] = system: Homo sapiens; assay: Toxicity in patient with severe malaria assessed as decrease of diastolic blood pressure at 12 g, iv for 30 mins via infusion pump; type: organism-based, Artery; settings: in vivo, 0.5 h; in short: as §1
[15] = Plasma concentration in patient with severe malaria at 3 g, iv for 30 mins via infusion pump; type: ADME, organism-based; settings: human; in short: as §2

For `N=C(N)NCCC[C@H](N)C(=O)O` [ARGININE], which Activity [1] is on record?
The Activity was 5 mmHg.

What about the Activity [2] of the same compound?
The Activity was “Non-toxic”.

What about the Activity [3] of the same compound?
The Activity was “Non-toxic”.

And the Activity [4]?
The Activity was “Non-toxic”.

What about the Activity [5] of the same compound?
Its Activity is “Non-toxic”.

What about the Activity [6] of the same compound?
Its Activity is “Non-toxic”.

What about the Activity [7] of the same compound?
The Activity was “Non-toxic”.

And the concentration at 0.5 h [8]?
Its concentration at 0.5 h is 1310 µM.

What about the half-life [9] of the same compound?
The half-life was 0.25 h.

And the half-life [10]?
Its half-life is 3.75 h.

What about the Activity [11] of the same compound?
Its Activity is “Non-toxic”.

What about the concentration at 0.5 h [12] of the same compound?
The concentration at 0.5 h was 809 µM.

And the Activity [13]?
The Activity was “Non-toxic”.

And the Activity [14]?
The Activity was 5 mmHg.

And the concentration at 0.5 h [15]?
Its concentration at 0.5 h is 288 µM.

Source: ChEMBL document CHEMBL1687716, “Pharmacokinetics of L-arginine in adults with moderately severe malaria” (Antimicrob Agents Chemother, 2008)
